The test system of test [1] is CHO. Description: Inhibitory activity against N-acetyl-L-aspartyl-L-glutamate (NAAG) peptidase of rat stably expressed in CHO cells at 100 uM; NA=no activity. Type of test: cell-based.
Test [2] addresses Metabotropic glutamate receptor 3 (Homo sapiens, UniProt Q14832). In words: Agonist potency against cloned Metabotropic glutamate receptor 3. Type of test: functional. Summed up: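 mGluR3 activity was measured on a chimeric mGluR3/1a receptor, which carries mGluR3 pharmacology but couples to phospholipase C. Agonist response was read as accumulation of inositol phosphates.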

For test [3], the system named is CHO. Description: Inhibitory activity against N-acetyl-L-aspartyl-L-glutamate (NAAG) peptidase of rat stably expressed in CHO cells at 100 uM. The class given is cell-based.

These results are taken from ChEMBL document CHEMBL1133715, “Dual function glutamate-related ligands: discovery of a novel, potent inhibitor of glutamate carboxypeptidase II possessing mGluR3 agonist activity” (J Med Chem, 2000).

“And” between values parts separate entries of the source, which are not always exact repeats. Equal entries are not always repeated. The source made the active and inactive calls. The calls are words filed in the database; no cut-off is given here. Some results are limits rather than exact numbers.

Metabotropic glutamate receptor 3, sequence (Q14832 whole entry): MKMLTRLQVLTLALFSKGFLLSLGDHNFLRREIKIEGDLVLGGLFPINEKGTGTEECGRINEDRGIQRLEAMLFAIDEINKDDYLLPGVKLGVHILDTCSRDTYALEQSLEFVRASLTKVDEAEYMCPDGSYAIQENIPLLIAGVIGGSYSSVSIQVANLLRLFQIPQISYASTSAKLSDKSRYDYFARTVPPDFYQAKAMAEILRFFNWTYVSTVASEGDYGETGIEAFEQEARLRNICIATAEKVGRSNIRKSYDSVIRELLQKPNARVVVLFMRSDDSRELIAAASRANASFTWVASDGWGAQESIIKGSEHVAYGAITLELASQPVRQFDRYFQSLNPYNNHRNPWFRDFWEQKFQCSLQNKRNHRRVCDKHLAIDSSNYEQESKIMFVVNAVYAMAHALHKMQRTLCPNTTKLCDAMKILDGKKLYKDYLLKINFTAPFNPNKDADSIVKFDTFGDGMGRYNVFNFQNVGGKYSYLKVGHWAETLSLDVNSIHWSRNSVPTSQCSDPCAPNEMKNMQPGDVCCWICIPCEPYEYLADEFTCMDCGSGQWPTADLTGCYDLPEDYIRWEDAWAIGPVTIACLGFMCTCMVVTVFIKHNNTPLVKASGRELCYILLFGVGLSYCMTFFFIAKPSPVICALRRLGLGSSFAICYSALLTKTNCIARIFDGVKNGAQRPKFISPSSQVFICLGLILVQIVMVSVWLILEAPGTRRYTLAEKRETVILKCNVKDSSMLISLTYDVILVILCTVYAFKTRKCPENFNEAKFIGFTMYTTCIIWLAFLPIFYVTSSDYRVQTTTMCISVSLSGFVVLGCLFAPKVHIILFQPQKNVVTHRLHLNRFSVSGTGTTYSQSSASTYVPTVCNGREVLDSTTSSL

In the case of `O=C(O)CCC(CC(=O)CC(CCC(=O)O)C(=O)O)C(=O)O` (stereo unspecified), in the test on CHO [1], the inhibition entry was “inactive”. Also, the concentration for a half-maximal effect (EC50) in test [2] was greater than 300 µM. In turn, `O=C(O)CC[C@H](CP(=O)(O)C[C@H](CCC(=O)O)C(=O)O)C(=O)O` showed a half-maximal effective concentration (EC50) in test [2] of 33 µM.

As to `O=C(O)CCC(CP(=O)(O)CC(CCC(=O)O)C(=O)O)C(=O)O` (stereo unspecified), the inhibition in the test with CHO [3] was 21.7% and 6.9% and 22.3%. Also, the EC50 in test [2] was 39 µM and 45 µM and 51 µM. The molecule `O=C(O)CCC(=O)CC(CCC(=O)O)C(=O)O` (stereo unspecified) returned an inhibition in the test on CHO [3] of 35%.

For orientation: inhibition means the drop in the measured response relative to a control, in per cent. By EC50 is commonly meant the concentration giving half of the maximal effect.
